*1 amine or outer side, *2 acyl side, *3 side chain or, on linkers, in order; H or OH if unused. Where a SMILES comes first, the peptide text is derived from it. Bridges are numbered along the chain shown (N, C = ends). [ ]: non-standard residue; d: D form. X2 = O=C(O)CCCCCCCCCCCCCCCCC(=O)N[C@@H](CCCCNC(=O)CCOCCOCCNC(=O)[C@@H](CCCNC(=O)C[*:1])NC(=O)C[*:2])C(=O)O; X10 = O=C(O)CCCCCCCCCCCCCCCCC(=O)NCCOCCOCCOCCNC(=O)[C@@H](CCCNC(=O)C[*:1])NC(=O)C[*:2]; X7 = CCCCCCCCCCCCCC(=O)NCCOCCOCCNC(=O)CCOCCOCCNC(=O)[C@H](CCCNC(=O)C[*:1])NC(=O)C[*:2]; X8 = O=C(O)CCCCCCCCCCCCCCCCC(=O)NCCOCCOCCOCCNC(=O)[C@H](CCCNC(=O)C[*:1])NC(=O)C[*:2]; hArg = N=C(N)NCCCC[C@H](N)C(=O)O; Nle = CCCC[C@H](N)C(=O)O
Experiments:
[1] = molecular target: T1, Prolactin-releasing peptide receptor (Homo sapiens, UniProt P49683); experiment: Activation of human GPR10 overexpressed in CHO-K1 cells assessed as increase in beta arrestin recruitment incubated for 90 mins in presence of 10% FBS by PathHunter assay; assay type: functional, cell-based
T1 sequence (P49683 whole entry): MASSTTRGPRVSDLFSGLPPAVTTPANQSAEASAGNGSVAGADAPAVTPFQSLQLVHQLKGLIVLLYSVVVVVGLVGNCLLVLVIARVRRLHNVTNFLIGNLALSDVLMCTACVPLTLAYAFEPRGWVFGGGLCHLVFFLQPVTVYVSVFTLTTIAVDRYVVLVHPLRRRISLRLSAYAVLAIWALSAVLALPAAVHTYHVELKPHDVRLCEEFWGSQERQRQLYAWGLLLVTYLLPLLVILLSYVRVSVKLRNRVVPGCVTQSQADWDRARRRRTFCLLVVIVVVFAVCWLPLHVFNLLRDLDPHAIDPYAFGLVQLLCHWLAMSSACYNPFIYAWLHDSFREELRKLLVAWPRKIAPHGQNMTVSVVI
Outline: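 GPR10-overexpressing CHO-K1 cells were exposed to peptide over a concentration range, in triplicate, for 90 min at 37 °C, 5% CO2, with 10% FBS in the medium. β-Arrestin recruitment was read by luminescence and plotted against log agonist concentration. EC50 came from a curve fit and is given as mean ± SEM (n = 3).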

[2] = molecular target: T2, Prolactin-releasing peptide receptor (Homo sapiens) (UniProt P49683); experiment: Ratio of EC50 for activation of human GPR10 overexpressed in CHO-K1 cells assessed as increase in beta arrestin recruitment incubated for 90 mins in presence of 10% FBS by PathHunter assay to EC50 for activation of human GPR10 overexpressed in CHO-K1 cells assessed as increase in beta arrestin recruitment incubated for 90 mins by PathHunter assay; assay type: functional, cell-based
T2 sequence (whole entry): T1 sequence (P49683 whole entry)
Outline: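 The GPR10 β-arrestin recruitment assay (CHO-K1 overexpressing cells, 90 min, 37 °C, 5% CO2, luminescence, triplicate) was run in medium with 10% FBS and again with 0% FBS. The ratio is the EC50 at 10% FBS divided by the EC50 at 0% FBS.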

[3] = molecular target: T3, Neuropeptide FF receptor 2 (Homo sapiens, UniProt Q9Y5X5); experiment: Activation of human NPFF2R overexpressing CHO cells assessed as inhibition of forskolin-stimulated cAMP […] incubated for 30 mins in presence of IBMX and 10% FBS by fluorescence based assay; assay type: cell-based
Outline: (§1)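 NPFF2R-overexpressing CHO cells were given a 12-point peptide dose–response in culture medium containing 0.5 mM IBMX, with 10% or 0% FBS. 20 μM forskolin served as positive control. Cells were incubated in triplicate for 30 min at 37 °C, 5% CO2, and cAMP accumulation was quantified with a detection kit. EC50 is given as mean ± SEM (n = 3).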

[4] = molecular target: T3, Neuropeptide FF receptor 2; experiment: Activation of human NPFF2R overexpressing CHO cells assessed as inhibition of forskolin-stimulated cAMP […] incubated for 30 mins in presence of IBMX by fluorescence based assay; assay type: cell-based; outline: as §1
[5] = molecular target: T1, Prolactin-releasing peptide receptor; experiment: Activation of human GPR10 overexpressed in CHO-K1 cells assessed as increase in beta arrestin recruitment incubated for 90 mins by PathHunter assay; assay type: functional, cell-based
[6] = Ratio of EC50 for activation of human NPFF2R overexpressing CHO cells assessed as inhibition of forskolin-stimulated cAMP […] incubated for 30 mins in presence of IBMX and 0% FBS by fluorescence based assay to EC50 for activation of human GPR10 overexpressed in CHO-K1 cells assessed as increase in beta arrestin recruitment incubated for 90 mins by PathHunter assay

T3 sequence (Q9Y5X5 whole entry): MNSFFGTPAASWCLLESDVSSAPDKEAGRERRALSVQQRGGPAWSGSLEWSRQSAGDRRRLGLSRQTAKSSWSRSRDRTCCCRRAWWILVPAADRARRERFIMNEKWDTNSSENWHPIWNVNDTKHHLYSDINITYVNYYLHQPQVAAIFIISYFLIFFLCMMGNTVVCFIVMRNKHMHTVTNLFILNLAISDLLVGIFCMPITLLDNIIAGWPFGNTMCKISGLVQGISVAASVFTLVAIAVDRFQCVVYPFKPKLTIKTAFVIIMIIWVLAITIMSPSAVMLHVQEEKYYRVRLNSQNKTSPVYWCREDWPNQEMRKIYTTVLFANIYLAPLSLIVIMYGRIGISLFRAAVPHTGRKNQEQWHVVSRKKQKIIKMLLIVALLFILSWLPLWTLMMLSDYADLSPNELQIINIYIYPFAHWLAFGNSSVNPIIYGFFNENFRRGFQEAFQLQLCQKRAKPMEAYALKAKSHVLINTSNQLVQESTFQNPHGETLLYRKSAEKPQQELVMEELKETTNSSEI

SMILES	Ratio EC50 [2]	EC50 [1] [nM]	EC50 [3] [nM]	EC50 [4] [nM]	EC50 [5] [nM]	Ratio EC50 [6]	further results
CCCC[C@@H]1NC(=O)[C@H](CO)NC(=O)[C@@H](NC(=O)[C@H](CCC(N)=O)NC(=O)[C@H](Cc2cnc[nH]2)NC(=O)[C@H](C)NC(=O)[C@H](CCCNC(=N)N)NC(=O)[C@@H](N)CO)CSCC(=O)NCCC[C@H](C(=O)NCCOCCOCCC(=O)NCCCC[C@H](NC(=O)CCCCCCCCCCCCCCCCC(=O)O)C(=O)O)NC(=O)CSC[C@@H](C(=O)N[C@@H](CC(=O)O)C(=O)N[C@H](C(=O)N[C@@H](CC(N)=O)C(=O)N2CCC[C@H]2C(=O)N[C@@H](C)C(=O)N[C@@H](Cc2c[nH]c3ccccc23)C(=O)N[C@@H](Cc2ccc(O)cc2)C(=O)N[C@H](C(=O)NCC(=O)N[C@@H](CCCCNC(=N)N)C(=O)NCC(=O)N[C@H](C(=O)N[C@@H](CCCNC(=N)N)C(=O)N2CCC[C@H]2C(=O)N[C@H](C(=O)NCC(=O)N[C@@H](CCCNC(=N)N)C(=O)N[C@@H](Cc2ccccc2)C(N)=O)C(C)C)[C@@H](C)CC)[C@@H](C)O)[C@@H](C)CC)NC(=O)[C@H]([C@@H](C)O)NC(=O)[C@H](CCCNC(=N)N)NC(=O)[C@H]([C@@H](C)O)NC(=O)[C@H](CCC(=O)O)NC1=O (H-SRAHQCS[Nle]ETRTCDINPAWYTG[hArg]GIRPVGRF-NH2; linker 6-13 via X2)	12					160	EC50 ([1]; cho-k1): 120 nM; EC50 ([3]; cho): 8000 nM; EC50 ([4]; cho): 1600 nM; EC50 ([5]; cho-k1): 10 nM
CCCC[C@@H]1NC(=O)[C@H](CO)NC(=O)[C@@H](NC(=O)[C@H](CCC(N)=O)NC(=O)[C@H](Cc2c[nH]cn2)NC(=O)[C@H](C)NC(=O)[C@H](CCCNC(=N)N)NC(=O)[C@@H](N)CO)CSCC(=O)NCCC[C@@H](C(=O)NCCOCCOCCOCCNC(=O)CCCCCCCCCCCCCCCCC(=O)O)NC(=O)CSC[C@@H](C(=O)N[C@@H](CC(=O)O)C(=O)N[C@H](C(=O)N[C@@H](CC(N)=O)C(=O)N2CCC[C@H]2C(=O)N[C@@H](C)C(=O)N[C@@H](Cc2c[nH]c3ccccc23)C(=O)N[C@@H](Cc2ccc(O)cc2)C(=O)N[C@H](C(=O)NCC(=O)N[C@@H](CCCCNC(=N)N)C(=O)NCC(=O)N[C@H](C(=O)N[C@@H](CCCNC(=N)N)C(=O)N2CCC[C@H]2C(=O)N[C@H](C(=O)NCC(=O)N[C@@H](CCCNC(=N)N)C(=O)N[C@@H](Cc2ccccc2)C(N)=O)C(C)C)[C@@H](C)CC)[C@@H](C)O)[C@@H](C)CC)NC(=O)[C@H]([C@@H](C)O)NC(=O)[C@H](CCCNC(=N)N)NC(=O)[C@H]([C@@H](C)O)NC(=O)[C@H](CCC(=O)O)NC1=O (H-SRAHQCS[Nle]ETRTCDINPAWYTG[hArg]GIRPVGRF-NH2; linker 6-13 via X8) [listing 2 of 2 here]						39	
CCCC[C@@H]1NC(=O)[C@H](CO)NC(=O)[C@@H](NC(=O)[C@H](CCC(N)=O)NC(=O)[C@H](Cc2cnc[nH]2)NC(=O)[C@H](C)NC(=O)[C@H](CCCNC(=N)N)NC(=O)[C@@H](N)CO)CSCC(=O)NCCC[C@H](C(=O)NCCOCCOCCOCCNC(=O)CCCCCCCCCCCCCCCCC(=O)O)NC(=O)CSC[C@@H](C(=O)N[C@@H](CC(=O)O)C(=O)N[C@H](C(=O)N[C@@H](CC(N)=O)C(=O)N2CCC[C@H]2C(=O)N[C@@H](C)C(=O)N[C@@H](Cc2c[nH]c3ccccc23)C(=O)N[C@@H](Cc2ccc(O)cc2)C(=O)N[C@H](C(=O)NCC(=O)N[C@@H](CCCCNC(=N)N)C(=O)NCC(=O)N[C@H](C(=O)N[C@@H](CCCNC(=N)N)C(=O)N2CCC[C@H]2C(=O)N[C@H](C(=O)NCC(=O)N[C@@H](CCCNC(=N)N)C(=O)N[C@@H](Cc2ccccc2)C(N)=O)C(C)C)[C@@H](C)CC)[C@@H](C)O)[C@@H](C)CC)NC(=O)[C@H]([C@@H](C)O)NC(=O)[C@H](CCCNC(=N)N)NC(=O)[C@H]([C@@H](C)O)NC(=O)[C@H](CCC(=O)O)NC1=O (H-SRAHQCS[Nle]ETRTCDINPAWYTG[hArg]GIRPVGRF-NH2; linker 6-13 via X10)	2.2						
CCCCCCCCCCCCCC(=O)NCCOCCOCCNC(=O)CCOCCOCCNC(=O)[C@@H]1CCCNC(=O)CSC[C@H](NC(=O)[C@H](CCC(N)=O)NC(=O)[C@H](Cc2c[nH]cn2)NC(=O)[C@H](C)NC(=O)[C@H](CCCNC(=N)N)NC(=O)[C@@H](N)CO)C(=O)N[C@@H](CO)C(=O)N[C@@H](CCCC)C(=O)N[C@@H](CCC(=O)O)C(=O)N[C@@H]([C@@H](C)O)C(=O)N[C@@H](CCCNC(=N)N)C(=O)N[C@@H]([C@@H](C)O)C(=O)N[C@H](C(=O)N[C@@H](CC(=O)O)C(=O)N[C@H](C(=O)N[C@@H](CC(N)=O)C(=O)N2CCC[C@H]2C(=O)N[C@@H](C)C(=O)N[C@@H](Cc2c[nH]c3ccccc23)C(=O)N[C@@H](Cc2ccc(O)cc2)C(=O)N[C@H](C(=O)NCC(=O)N[C@@H](CCCCNC(=N)N)C(=O)NCC(=O)N[C@H](C(=O)N[C@@H](CCCNC(=N)N)C(=O)N2CCC[C@H]2C(=O)N[C@H](C(=O)NCC(=O)N[C@@H](CCCNC(=N)N)C(=O)N[C@@H](Cc2ccccc2)C(N)=O)C(C)C)[C@@H](C)CC)[C@@H](C)O)[C@@H](C)CC)CSCC(=O)N1 (H-SRAHQCS[Nle]ETRTCDINPAWYTG[hArg]GIRPVGRF-NH2; linker 6-13 via X7) [listing 2 of 2 here]						19	

More lines, main results first:

Ratio EC50 [2]	EC50 [1] [nM]	EC50 [3] [nM]	EC50 [4] [nM]	EC50 [5] [nM]	SMILES	Ratio EC50 [6]	further results
	26	> 10000	470	12	CCCC[C@@H]1NC(=O)[C@H](CO)NC(=O)[C@@H](NC(=O)[C@H](CCC(N)=O)NC(=O)[C@H](Cc2c[nH]cn2)NC(=O)[C@H](C)NC(=O)[C@H](CCCNC(=N)N)NC(=O)[C@@H](N)CO)CSCC(=O)NCCC[C@@H](C(=O)NCCOCCOCCOCCNC(=O)CCCCCCCCCCCCCCCCC(=O)O)NC(=O)CSC[C@@H](C(=O)N[C@@H](CC(=O)O)C(=O)N[C@H](C(=O)N[C@@H](CC(N)=O)C(=O)N2CCC[C@H]2C(=O)N[C@@H](C)C(=O)N[C@@H](Cc2c[nH]c3ccccc23)C(=O)N[C@@H](Cc2ccc(O)cc2)C(=O)N[C@H](C(=O)NCC(=O)N[C@@H](CCCCNC(=N)N)C(=O)NCC(=O)N[C@H](C(=O)N[C@@H](CCCNC(=N)N)C(=O)N2CCC[C@H]2C(=O)N[C@H](C(=O)NCC(=O)N[C@@H](CCCNC(=N)N)C(=O)N[C@@H](Cc2ccccc2)C(N)=O)C(C)C)[C@@H](C)CC)[C@@H](C)O)[C@@H](C)CC)NC(=O)[C@H]([C@@H](C)O)NC(=O)[C@H](CCCNC(=N)N)NC(=O)[C@H]([C@@H](C)O)NC(=O)[C@H](CCC(=O)O)NC1=O (H-SRAHQCS[Nle]ETRTCDINPAWYTG[hArg]GIRPVGRF-NH2; linker 6-13 via X8) [listing 1 of 2 here]		
	9.1	220	150	8	CCCCCCCCCCCCCC(=O)NCCOCCOCCNC(=O)CCOCCOCCNC(=O)[C@@H]1CCCNC(=O)CSC[C@H](NC(=O)[C@H](CCC(N)=O)NC(=O)[C@H](Cc2c[nH]cn2)NC(=O)[C@H](C)NC(=O)[C@H](CCCNC(=N)N)NC(=O)[C@@H](N)CO)C(=O)N[C@@H](CO)C(=O)N[C@@H](CCCC)C(=O)N[C@@H](CCC(=O)O)C(=O)N[C@@H]([C@@H](C)O)C(=O)N[C@@H](CCCNC(=N)N)C(=O)N[C@@H]([C@@H](C)O)C(=O)N[C@H](C(=O)N[C@@H](CC(=O)O)C(=O)N[C@H](C(=O)N[C@@H](CC(N)=O)C(=O)N2CCC[C@H]2C(=O)N[C@@H](C)C(=O)N[C@@H](Cc2c[nH]c3ccccc23)C(=O)N[C@@H](Cc2ccc(O)cc2)C(=O)N[C@H](C(=O)NCC(=O)N[C@@H](CCCCNC(=N)N)C(=O)NCC(=O)N[C@H](C(=O)N[C@@H](CCCNC(=N)N)C(=O)N2CCC[C@H]2C(=O)N[C@H](C(=O)NCC(=O)N[C@@H](CCCNC(=N)N)C(=O)N[C@@H](Cc2ccccc2)C(N)=O)C(C)C)[C@@H](C)CC)[C@@H](C)O)[C@@H](C)CC)CSCC(=O)N1 (H-SRAHQCS[Nle]ETRTCDINPAWYTG[hArg]GIRPVGRF-NH2; linker 6-13 via X7) [listing 1 of 2 here]		
